Test results as given in the EternaBench riboswitch data.

Tested on: MS2 coat protein
Experiment: apparent Kd, MS2 coat protein; higher = weaker binding; RNA-MaP array; FMN 200 µM where present
Method in brief: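 SNAP-549-labelled MS2 coat protein, doubled from 0.7 or 1.5 nM to 3 µM, was titrated over designs transcribed by stalled E. coli RNA polymerase on Illumina sequencing-chip clusters. Titrations were run without and then with constant ligand in 100 mM Tris-HCl pH 7.5, 80 mM KCl, 4 mM MgCl2, BSA, DTT, yeast tRNA and Tween-20. The apparent Kd is the median of filtered per-cluster fits to green signal normalised to red-channel RNA signal and control-cluster median Fmax.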

[1] = designed as: OFF switch for flavin mononucleotide, no ligand
[2] = ligand present: flavin mononucleotide, designed as: OFF switch for flavin mononucleotide
[3] = designed as: ON switch for flavin mononucleotide, no ligand
[4] = ligand present: flavin mononucleotide, designed as: ON switch for flavin mononucleotide

Row | Sequence | apparent Kd [1] [nM] | apparent Kd [2] [nM] | apparent Kd [3] [nM] | apparent Kd [4] [nM]
1 | GGACAGCGAGGAUAUACGUGUACGUUAUCCUCUAUGGGUCAACAUGAGGAUCACCCAUGUAGAAGGCGCAUAAU | 19.4 | 28.1 | – | –
2 | GUGGUACAUGAGGAUCACCCAUGUGUGGGCGCGUGAGGAUAUGUCCGUACCUGGCGUACGAUAGAAGGCAUGGUGC | – | – | 73.9 | 34.6
3 | GCCAUCGCAUGAGGAUAUGCUCCGGUUUCCGGAGCAGAAGGUAUGUCAUAUGACAUGAGGAUCACCCAUGUAGUUAAGAUGGCA | – | – | 571 | 54.7
4 | AAUUAUUAUUGAGGAUAUCGUAUUGAAAUAAUAUGAGAAGGCGGGAUAAACAUGAGGAUCACCCAUGUGAGCCUGAUGCUUGUG | 16.6 | 16.3 | – | –
5 | GGAUGACAAAGUCAUCCAAUACGAACAUGAGGAUCACCCAUGUAGGAUAUGCUUCUCAAAGAGAAGCAGAAGGACAUGUGUCUU | 28.7 | 158 | – | –
6 | UAUUAUAGCAGUGUAUUAAGAUCACAUGAGGAUCACCCAUGUAGAAGGUAUAAGCAAUAUGCUAAUAAGGAUAUACAACACUGC | 8.13 | 27.5 | – | –
7 | GUGCGUGGCUAGGAUAUUGUGGAGUUUAGUCAGCGAGAAGGGACUACAUGAGGAUCACCCAUGUGUAGUUGCUC | 212 | 198 | – | –
8 | AAAGCAACAUGAGGAUCACCCAUGUAGGAUAUCGCUAUUGUAAUCAUGAAACAUGAUUACAAUAGCGAGAAGGACAUAUGCGGG | 42.5 | 45.2 | – | –
9 | GCCAUCGCAUGAGGAUAUGCUCGGGUUUCCCGAGCAGAAGGCAUGUAAUAAAACAUGAGGAUCACCCAUGUAGUUAAGAUGGCA | – | – | 8.29 | 5.36
10 | AAUAUGAGCUGGAAUAAACCUUGAACAUGAGGAUCACCCAUGUAGGAUAUCAGCACGAUAAGUGCUGAGAAGGACAACCAGCUC | 13.6 | 15.3 | – | –
11 | AAGGUGAGAGGAUAUACAUGAGGAUCACCCAUGUGCCGGCCCUCCACAUAUGCCUUGUGUAGAAGGCUCCCGAA | 14.5 | 14.9 | – | –
12 | CGAUUUACUGAGGAUAUUGCAUCACCCGACUGAUAAGAAGGCAGAACAUGAGGAUCACCCAUGUGGGUACUCAC | 80.5 | 91.1 | – | –
13 | UUUUAACAUGAGGAUCACCCAUGUGAGGAUAUCGAAAUUUAUAUUAAUAUUAAUAAAACGAGAAGGCACAUUUU | 82.2 | 90.1 | – | –
14 | GCACGAGACUAAGGAUAUGGUGUACCUACAUGUAACAUGAGGAUCACCCAUGUAGUAAGUAUGAUUCAGAAGGUAGAGACGUGC | – | – | 47.3 | 18.6
15 | UGAUCUGUCGCAGGAUAUUACGUUCGGGAUCUCACAUGAGGAUCACCCAUGUAAGAAGGGCGAACAGCAUUCCGGGUCGGGCAA | 19.6 | 75.4 | – | –
16 | AAGAGUGCAGGAUAUACUUGGUAGGGCGGGUGGAUGGUUUGACAUGAGGAUCACCCAUGUAGAAGGGCAGAGAG | 38.7 | 27.6 | – | –
17 | GUGAGGUCAGGAUAUGCAUGGCGGGACUUGCGUCGUGGCGUGCAGAAGGGACAUGAGGAUCACCCAUGUGGAGU | 157 | 238 | – | –
18 | AUCAGCUCGUCAGGAUAUACAUCACUGCUUCGGCAGUGUAUUAAGAUUACAUGAGGAUCACCCAUGUAGAAGGGACGAGCUGAU | 17.2 | 20.8 | – | –
19 | GGCUGCGUUGUGAAGGAUAUCCGCGUCUGGACAUGAGGAUCACCCAUGUAUGCUUGGAUCGUGCCGGAGAAGGUCACGGGUGAUU | – | – | 124 | 46
20 | GGUUCCAACACAGGAUAUGCUAUCCUUUGGGUAGCAGAAGGGUGAAAACAUGAGGAUCACCCAUGUGGAACCGGGCGUGAGCCC | – | – | 412 | 46.5
21 | AAUUGACACGUAGGAUAUCGCUCUUAAUUAACACGAGAAGGACGUACAUGAGGAUCACCCAUGUUAAAUGGUGUAGAUUAGUUG | 219 | 599 | – | –
22 | AAAACGAUGUGAGGAUAUCACCGCUGUGACGGCUGAGAAGGCACAUGAGGAUCACCCAUGUGCAGGCGUGUGUGGGUAAUCCUA | 109 | 94.8 | – | –
23 | AAGUCACAUGAGGAUCACCCAUGUCGUAAACGAUGAGGAUAUAGGAAGAAAAAAAAAAAACUAGAAGGUAUUACAA | – | – | 59.8 | 55.9
24 | ACACAACAUGAGGAUCACCCAUGUCAGGAUAUGCAGAACAAGAACAAGACAAGACAGAGCAGAAGGGACAACAC | 39.4 | 35.6 | – | –
25 | UCGUUUUUUGAGGAUAUGCGACGUUUUUUCGUCGUAGAAGGCGAUACAUGAGGAUCACCCAUGUUUAUGGGCAU | 190 | 318 | – | –
26 | CGUAUGUCAGGAUAUGCGUAUGCCACCCAGGACGGGCGGCAGCAGAAGGGACAUGAGGAUCACCCAUGUUCGGG | 75 | 68.4 | – | –
27 | UUUUUGCUAUAUACAUGAGGAUCACCCAUGUCCACUGACAGACAGGAUAUCCUUAGAAACUAGCAGGAGAAGGGUCAGUCAUAC | – | – | 487 | 69
28 | UGUUAAUUGUAGAAGGGUGACAUGAGGAUCACCCAUGUACUAAUGCGAUUUACGGCGCAUGUUCCACAGGAUAUACAGUUGAGU | – | – | 1270 | 274

Row | Sequence | apparent Kd [1] [nM] | apparent Kd [2] [nM] | apparent Kd [3] [nM] | apparent Kd [4] [nM]
29 | GGUACUCAAAGAGUACUGAGUCGAACAUGAGGAUCACCCAUGUAGGAUAUGCGAGUUUUGAAUUUGCAGAAGGACAUUUGCAGC | 9.34 | 10.8 | – | –
30 | CUGAGCAAUGUAGGAUAUCGACUGGAAUACAGUCGAGAAGGACAUGAGGAUCACCCAUGUAAAUGAGUGAAUAAUAAAGCUCAG | 735 | 345 | – | –
31 | ACGUAUAGAGGAUAUAGUGAAUAUUACAUGAGGAUCACCCAUGUUCUUCAAAGUAUAUUUCUAGAAGGCUAAUGAA | 35 | 92.7 | – | –
32 | AUUUUUAAGGUAGGAUAUAGUAUAAUGGUUUAAUUAGAAGGAUCUCACAUGAGGAUCACCCAUGUAAUAGGAUUACCCAUGUAU | 38.8 | 26.8 | – | –
33 | GCCGAACAUGAGGAUCACCCAUGUCUGGGUAAUUAAGGAUAUGGGAAGGCUUUGCCGUGGCCAGAAGGUGGUUAUC | – | – | 171 | 108
34 | AGCUGUGGCCGAGGAUAUACAUUCCUAAUCCAUUGCAAAUAGCGAUGGACAUGAGGAUCACCCAUGUAGAAGGCGGUCUCAGCA | 561 | 163 | – | –
35 | UUGGACGUCGUAGGAUAUGUAGUAUAUUCCUACAUGAGGAUCACCCAUGUUGACAUGGAAGAAGGACAGAAGGACGAUGUCCAU | – | – | 6.54 | 5.01
36 | UACAUGAGGAUCACCCAUGUUUUGUCGUGUAUGGUAUUUAUCUAGGAUAUCAAUGUAUUUAUGUAUGAGAAGGAGAAUAUUAAU | 45.7 | 37.3 | – | –
37 | CGUGACUACAUAGGAUAUUGAUACAUGAGGAUCACCCAUGUCACCCAUUUAUAUAUUAGUGUUGACAAGAAGGAUGUGGUCACG | – | – | 16.2 | 7.25
38 | GUGUACAGAGGAUAUACAUGAGCAUGGAAACAUGCAUCUUCACAUGAGGAUCACCCAUGUAGAAGGCUGUACAC | 227 | 75 | – | –
39 | CUAUUUAAUGCCUCAUGUACAUGAGGAUCACCCAUGUUAACUUAGGAUAUAUUUAUAUUGAUAGAGUAGAAGGAAGUACUAUUU | 25.4 | 27.3 | – | –
40 | AAAAAACAUGAGGAUCACCCAUGUGAGGAUAUCUGUAUUCAAUCCUCGGAUUGAAUACAGAGAAGGCACAUGGG | 26.6 | 26.9 | – | –
41 | UGGAUGGUAUGAGGAUAUGCGCGCGAAACGCGCGCAGAAGGCAUGUCAAUAGACAUGAGGAUCACCCAUGUACUAUCCAUCCAC | – | – | 121 | 9.41
42 | UUACAGGUUUAAGGCGUUCCCAGACAUGAGGAUCACCCAUGUAGAAGGACCGUAAGAAAUUUUCGGUAGGAUAUACAUUAAGGG | 28.6 | 29.2 | – | –
43 | GGAUAUAUGAAGGGCGAACGCGCACAUGAGGAUCACCCAUGUAGAAGGCGGUCCGCAACGCGGAUCGAGGAUAUAUAGUAUACG | 19.1 | 17.3 | – | –
44 | UUUUUGUGAGGAUAUCAGUAGUAAAAUAAAUAAAUUACUACUGAGAAGGCACAUGAGGAUCACCCAUGUUCCUU | 14 | 30.3 | – | –
45 | CCGGAUAUGCAGGAUAUCGUAUCGGAUACGAUACGAGAAGGGUAUACAUGAGGAUCACCCAUGUGUCCUACCGG | 22.8 | 31.5 | – | –
46 | AAUGUUUUCAUAGGAUAUUGACUUUUAUUUAUUCAAGAAGGAUGAUAACAUGAGGAUCACCCAUGUUAAAAUGGAUUAACUAGU | 16.1 | 26.6 | – | –
47 | GCGUAUUAGGUGUAGCUAGACAUUCAAGAAGGGUGAAGAACAUGAGGAUCACCCAUGUAGUUGGUACAGGAUAUUGAUUUACGC | – | – | 897 | 176
48 | GUUUUGGGAGGAUAUAUGUGGAUUAUUUUUAUAUGUUAUUUACAUGAGGAUCACCCAUGUAGAAGGUCUAGAGC | 163 | 249 | – | –
49 | CUUUAACUACAAUUACAUGAGGAUCACCCAUGUUUUGGGAUGCAGGAUAUGUGGUAUAUUAAUUAACAGAAGGGCAAUAAUUAA | – | – | 40.7 | 38.9
50 | UCGCUGCGAGGAUAUACAUGAGGAUCACCCAUGUACGGGUCCGGGUCUUAGUUGAUUGGUAGAAGGCGCAGUGA | 106 | 212 | – | –
51 | AUACCACGAGGAUAUCGUCUAUAAUACAUGAGGAUCACCCAUGUUAUAUCUGUAAUGUUUCGAGAAGGCGUGUUUU | 17.5 | 14.2 | – | –
52 | AAUAAACUCACAGGAUAUAGCAUAGGUCGCGUGUACUUACAGGCGACUAUGCUAGAAGGGUGACCACAUGAGGAUCACCCAUGU | – | – | 887 | 188
53 | UUUUUUUUACAGAAGGGAAUCAUGAUUUUUUGUUUUUACAUGAGGAUCACCCAUGUUUAUCUUUUUCAGGAUAUGUAUUUUUUU | – | – | 61.3 | 32
54 | UCGAAAAUGCAAGGAUAUCAAUUAUAGCAAAAUAAGACAUGAGGAUCACCCAUGUAAAUAUGGAGUGAGAAGGUGCAAUAAUUU | – | – | 413 | 123
55 | CGCAAUAUACAGAAGGAGUUAUUUAGAGGUUUACUAGGAUAUGUUCACAUGAGGAUCACCCAUGUCAUAUGGUUUUUUAUUGCG | 10.1 | 8.96 | – | –
